Experimental data from ChEMBL document CHEMBL1129431, “Derivatives of (R)- and (S)-5-fluoro-8-hydroxy-2-(dipropylamino)tetralin: synthesis and interactions with 5-HT1A receptors” (J Med Chem, 1996).

How the values were obtained:
[1] = molecular target: T1, 5-hydroxytryptamine receptor 1A (Rattus norvegicus) (UniProt P19327); conditions: 0.05 uM
T1 sequence (whole entry): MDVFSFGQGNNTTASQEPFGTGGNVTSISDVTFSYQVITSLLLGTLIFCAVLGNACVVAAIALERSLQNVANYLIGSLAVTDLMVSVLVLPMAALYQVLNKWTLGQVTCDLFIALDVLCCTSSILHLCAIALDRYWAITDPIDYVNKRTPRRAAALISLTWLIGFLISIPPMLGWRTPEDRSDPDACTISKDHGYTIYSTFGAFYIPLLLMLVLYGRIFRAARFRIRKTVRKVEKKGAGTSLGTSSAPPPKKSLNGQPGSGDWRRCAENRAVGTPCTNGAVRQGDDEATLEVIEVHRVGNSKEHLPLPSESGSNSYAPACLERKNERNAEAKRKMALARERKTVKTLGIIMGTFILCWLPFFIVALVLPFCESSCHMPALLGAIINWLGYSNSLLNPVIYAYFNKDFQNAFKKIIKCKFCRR

[2] = molecular target: T1, 5-hydroxytryptamine receptor 1A (Rattus norvegicus); test: Effect on 5-hydroxytryptamine 1A receptor mediated inhibition of VIP-stimulated cAMP production at dose of 1 uM+ 50 uM 5-HT.; type: functional; conditions: values are per cent of control
How it was run: (§1)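 GH4ZD10 cells expressing rat 5-HT1A receptors, detached with EDTA-supplemented Ca/Mg-free EBSS and resuspended in Ham's F10 with 0.01% ascorbic acid and 0.1 mM IBMX. Preincubated 1 h at 37 °C, then 0.8-1.5×10^6 cells/mL incubated 20 min at 37 °C with VIP (39 nM final) plus compounds. Duplicate samples stopped by boiling. cAMP measured in triplicate by protein-binding assay. Results are given as % of the VIP-stimulated response.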

[3] = molecular target: T1, 5-hydroxytryptamine receptor 1A (Rattus norvegicus); test: Effect on 5-hydroxytryptamine 1A receptor mediated inhibition of VIP-stimulated cAMP production at dose of 50 uM; type: functional; conditions: values are per cent of control
How it was run: as §1

[4] = molecular target: T1, 5-hydroxytryptamine receptor 1A (Rattus norvegicus); test: Effect on 5-hydroxytryptamine 1A receptor mediated inhibition of VIP-stimulated cAMP production at dose of 1 uM; type: functional; conditions: values are per cent of control
How it was run: (§2)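 GH4ZD10 cells expressing rat 5-HT1A receptors were detached with EBSS plus 1 mM EDTA and resuspended to ~1×10^7 cells/mL in Ham's F10 with 0.01% ascorbic acid and 0.1 mM IBMX. After 1 h preincubation at 37 °C they were diluted to 0.8-1.5×10^6 cells/mL, then incubated 20 min at 37 °C with VIP (39 nM final) plus compound, alone or with 5-HT, in duplicate. The reaction was stopped by boiling. cAMP was measured in triplicate by protein-binding assay and expressed as % of the VIP-stimulated response.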

[5] = molecular target: T1, 5-hydroxytryptamine receptor 1A (Rattus norvegicus); test: Effect on 5-hydroxytryptamine 1A receptor mediated inhibition of VIP-stimulated cAMP production at dose of 0.1 uM + 1 uM 5-HT.; type: functional; conditions: values are per cent of control
How it was run: as §2

[6] = molecular target: T2, 5-hydroxytryptamine receptor 1A (Rattus norvegicus, UniProt P19327); test: Binding affinity against rat hippocampal 5-hydroxytryptamine 1A (5-HT1A) receptor determined using [3H]8-OH-DPAT as radioligand; type: tissue-based, Hippocampus
T2 sequence (P19327 whole entry): T1 sequence (whole entry)

[7] = molecular target: T1, 5-hydroxytryptamine receptor 1A (Rattus norvegicus); test: Effect on 5-hydroxytryptamine 1A receptor mediated inhibition of VIP-stimulated cAMP production at dose of 0.05 uM; type: functional; conditions: values are per cent of control
How it was run: as §1

[8] = molecular target: T1, 5-hydroxytryptamine receptor 1A (Rattus norvegicus); test: Effect on 5-hydroxytryptamine 1A receptor mediated inhibition of VIP-stimulated cAMP production at dose of 1 uM+ 1 uM 5-HT.; type: functional; conditions: values are per cent of control
How it was run: as §1

[9] = molecular target: T1, 5-hydroxytryptamine receptor 1A (Rattus norvegicus); test: Effect on 5-hydroxytryptamine 1A receptor mediated inhibition of VIP-stimulated cAMP production at dose of 50 uM+ 50 uM 5-HT.; type: functional; conditions: values are per cent of control
How it was run: as §1

[10] = molecular target: T1, 5-hydroxytryptamine receptor 1A (Rattus norvegicus); test: Effect on 5-hydroxytryptamine 1A receptor mediated inhibition of VIP-stimulated cAMP production at dose of 10 uM+ 10 uM 5-HT.; type: functional; conditions: values are per cent of control
How it was run: as §1

[11] = molecular target: T1, 5-hydroxytryptamine receptor 1A (Rattus norvegicus); test: Effect on 5-hydroxytryptamine 1A receptor mediated inhibition of VIP-stimulated cAMP production at dose of 10 uM; type: functional; conditions: values are per cent of control
How it was run: as §2

CCCN(CCCCN1C(=O)CC2(CCCC2)CC1=O)[C@H]1CCc2c(F)ccc(OC)c2C1 showed a response, % of control [1] of 87%, a response, % of control [2] of 41% and a response, % of control [3] of 39%. It also gave a response, % of control [4] of 79%, a response, % of control [5] of 50% and a Ki [6] of 4.9 nM.

CCCN(CCCCN1C(=O)CC2(CCCC2)CC1=O)[C@H]1CCc2c(F)ccc(C(C)=O)c2C1 showed a response, % of control [7] of 104%, a response, % of control [8] of 91% and a response, % of control [9] of 91%. The response, % of control [10] was 102%, the response, % of control [3] was 93% and the response, % of control [4] was 97%. For the same molecule, the response, % of control [11] was 109%, the response, % of control [5] was 70% and the Ki [6] was 13.9 nM.
